Data: article PMC6889762 (Toxicology Reports, 2019)

Assays:
Ferrous ion = assay: Ferrous ion
Summary of the method: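 FeCl2 (0.6 mM stock) added to the test compound solution; iron complex formation measured spectrophotometrically at 522 nm. Chelated Fe2+ % = (1 − As/Ac) × 100, where Ac is the control absorbance. IC50 came from a plot of % against concentration. Triplicate, mean ± SD.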

Fe3+ reducing ability = details: for Fe^3+ reducing (absorbance): 20 μg/mL, absorbance at 700 nm
Cu2+ reducing ability = details: for Cu^2+ reducing (absorbance): 20 μg/mL, absorbance at 450 nm; for Cu^2+ ions reducing ability (absorbance): running text: at 30 μg/mL concentration, 450 nm
Summary of the method: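 CUPRAC assay: CuCl2 (10 mM stock), neocuproine (7.5 mM stock) and 1.0 M acetate buffer were added to the test compound (10−30 μg/mL). The mixture was made up with deionized water, tubes were closed and left at room temperature, and absorbance was read at 450 nm. Higher absorbance means greater reducing ability. Triplicate runs, mean ± SD.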

[1] = Fe3+-TPTZ reducing ability; details: for Fe^3+-TPTZ reducing (absorbance): 20 μg/mL, absorbance at 593 nm
DPPH radical scavenging = assay: DPPH radical scavenging
Summary of the method: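 Ethanolic DPPH (0.1 mM stock) added to the test compound in ethanol (10−30 μg/mL). Incubated 30 min in the dark, absorbance read at 517 nm. Scavenging % = (1 − As/Ac) × 100. IC50 was obtained by plotting % against concentration. Triplicate analyses, mean ± SD.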

[2] = ABTS radical cation scavenging
Summary of the method: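 Radical cation generated from 2.0 mM ABTS in deionized water with 2.3 mM K2S2O8, then diluted with pH 7.4 buffer to absorbance 0.750 ± 0.025. Test compound (10−30 μg/mL) mixed with the radical solution; residual absorbance read at 734 nm. Scavenging % = (1 − As/Ac) × 100. IC50 was taken from a plot of % against concentration. Triplicate runs, mean ± SD.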

[3] = DMPD radical cation scavenging
Summary of the method: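 DMPD solution (0.1 M stock) added to 0.1 M acetate buffer, pH 5.3, containing the test compound (10−30 μg/mL). FeCl3 (50 mM stock) was then added and absorbance measured at 505 nm. Scavenging % = (1 − As/Ac) × 100. IC50 was read from a plot of % against concentration. Triplicate, mean ± SD.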

[4] = Superoxide anion radical scavenging
Summary of the method: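 Superoxide generated in a methionine–riboflavin system under illumination and detected by NBT reduction at 560 nm. Scavenging % = (1 − As/Ac) × 100 against a compound-free control. IC50 was estimated from a plot of % against test compound concentration. Triplicate, mean ± SD.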

[5] = molecular target: acetylcholinesterase (AChE) (Electrophorus electricus, UniProt O42275); assay: AChE inhibition; assay type: biochemical, Electric eel
acetylcholinesterase (AChE), sequence (O42275 24-633): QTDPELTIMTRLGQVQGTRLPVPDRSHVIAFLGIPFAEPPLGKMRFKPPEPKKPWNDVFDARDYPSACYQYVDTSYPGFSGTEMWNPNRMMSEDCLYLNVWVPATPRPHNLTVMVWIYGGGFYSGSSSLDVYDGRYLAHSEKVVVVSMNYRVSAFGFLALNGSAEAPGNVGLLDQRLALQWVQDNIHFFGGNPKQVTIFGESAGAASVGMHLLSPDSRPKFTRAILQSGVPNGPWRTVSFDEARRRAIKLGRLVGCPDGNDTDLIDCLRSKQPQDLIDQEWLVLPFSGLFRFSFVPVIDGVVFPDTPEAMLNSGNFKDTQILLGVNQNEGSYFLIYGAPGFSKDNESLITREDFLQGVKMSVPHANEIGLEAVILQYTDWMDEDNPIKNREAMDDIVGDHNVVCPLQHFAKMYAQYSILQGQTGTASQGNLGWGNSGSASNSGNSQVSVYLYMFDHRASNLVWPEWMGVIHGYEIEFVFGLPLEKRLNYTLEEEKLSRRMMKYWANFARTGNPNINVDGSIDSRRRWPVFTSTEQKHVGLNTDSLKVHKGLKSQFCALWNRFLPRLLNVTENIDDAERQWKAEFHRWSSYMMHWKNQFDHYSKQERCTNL

[6] = molecular target: butyrylcholinesterase (BChE) (Equus caballus, UniProt P81908); assay: biochemical; set-up: species or system equine
butyrylcholinesterase (BChE), sequence (P81908 whole entry): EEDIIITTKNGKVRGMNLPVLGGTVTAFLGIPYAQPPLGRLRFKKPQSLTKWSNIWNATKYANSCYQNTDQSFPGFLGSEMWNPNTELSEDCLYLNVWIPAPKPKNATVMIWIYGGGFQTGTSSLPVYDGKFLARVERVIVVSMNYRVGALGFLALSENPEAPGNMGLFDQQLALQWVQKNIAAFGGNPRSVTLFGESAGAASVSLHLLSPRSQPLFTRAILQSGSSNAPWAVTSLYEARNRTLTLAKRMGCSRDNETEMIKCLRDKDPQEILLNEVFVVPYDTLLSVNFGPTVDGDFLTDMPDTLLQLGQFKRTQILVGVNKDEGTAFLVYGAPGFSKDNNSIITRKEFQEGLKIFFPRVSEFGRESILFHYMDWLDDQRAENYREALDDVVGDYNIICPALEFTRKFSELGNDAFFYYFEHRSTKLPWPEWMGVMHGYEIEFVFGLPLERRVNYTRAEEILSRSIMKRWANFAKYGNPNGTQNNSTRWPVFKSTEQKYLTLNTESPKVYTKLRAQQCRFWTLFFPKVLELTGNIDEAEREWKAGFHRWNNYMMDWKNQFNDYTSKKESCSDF

Row | Compound | Metal chelating (Fe^2+) IC50 (Ferrous ion) [µg/mL] | Fe^3+ reducing (absorbance) (Fe3+ reducing ability) | Cu^2+ reducing (absorbance) (Cu2+ reducing ability) | Cu^2+ ions reducing ability (absorbance) (Cu2+ reducing ability) | Fe^3+-TPTZ reducing (absorbance) [1] | DPPH· scavenging IC50 (DPPH radical scavenging) [µg/mL] | ABTS^•+ scavenging IC50 [2] [µg/mL] | DMPD^•+ scavenging IC50 [3] [µg/mL] | O2^•− scavenging IC50 [4] [µg/mL] | Fe^3+ reducing ability (absorbance) (Fe3+ reducing ability; concentration not given, 700 nm) | FRAP effects (absorbance) ([1]; concentration not given, 593 nm) | IC50 [5] [nM] | Ki [5] [nM] | IC50 [6] [nM] | DMPD^•+ scavenging activity [3]
1 | O=C(O)CN(CCN(CC(=O)O)CC(=O)O)CC(=O)O [EDTA] | 6.24 | – | – | – | – | – | – | – | – | – | – | – | – | – | –
2 | Cc1c(C)c2c(c(C)c1O)CCC(C)(C(=O)O)O2 (stereo not drawn) [Trolox, trolox] | 8.05 | 1.148 | 0.825 | 0.825 | 1.973 | 8.01 | 4.30 | 22.35 | 30.13 | – | – | – | – | – | –
3 | CC(=O)c1c(O)c(C)c(O)c2c1OC1=CC(=O)C(C(C)=O)C(=O)C12C (stereo not drawn) [Usnic acid] | 18.68 | 0.278 | 0.277 | 0.277 | 1.293 | 49.50 | 10.41 | 33.00 | 20.38 | 0.278 | 1.293 | 1.27 | 0.239 | 3.4 | –
4 | Cc1c(C)c2c(c(C)c1O)CC[C@@](C)(CCC[C@H](C)CCC[C@H](C)CCCC(C)C)O2 [α-Tocopherol, α-tocopherol] | 27.72 | 0.802 | 0.564 | 0.564 | 1.473 | 9.76 | 5.02 | – | 21.01 | – | – | – | – | – | did not demonstrate scavenging activity
